# In ChEMBL document CHEMBL1131423, “N-(2-Benzoylphenyl)-L-tyrosine PPARgamma agonists. 2. Structure-activity relationship and optimization of the phenyl alkyl ether moiety” (J Med Chem, 1998):
# Activity calls are given as the source filed them. The calls are words filed in the database; no cut-off is given here.
# Assays:
# [1] = molecular target: T1, Peroxisome proliferator-activated receptor alpha (Homo sapiens) (UniProt Q07869); assay: Compound was tested in vitro for inhibiting the 50% binding of Peroxisome proliferator activated receptor alpha; IA = 'inactive'
# T1 sequence (whole entry): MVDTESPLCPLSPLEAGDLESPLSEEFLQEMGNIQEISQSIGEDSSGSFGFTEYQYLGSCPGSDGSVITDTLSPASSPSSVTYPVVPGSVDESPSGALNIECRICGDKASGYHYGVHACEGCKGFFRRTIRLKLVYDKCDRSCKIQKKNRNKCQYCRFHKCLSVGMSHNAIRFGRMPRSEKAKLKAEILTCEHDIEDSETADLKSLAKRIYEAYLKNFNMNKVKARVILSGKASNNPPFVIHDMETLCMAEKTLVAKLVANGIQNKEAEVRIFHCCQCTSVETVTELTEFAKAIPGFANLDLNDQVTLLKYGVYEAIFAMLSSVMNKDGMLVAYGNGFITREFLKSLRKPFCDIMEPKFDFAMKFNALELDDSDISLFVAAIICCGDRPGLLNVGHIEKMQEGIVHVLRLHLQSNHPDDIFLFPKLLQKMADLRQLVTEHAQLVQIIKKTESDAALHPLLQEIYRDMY
# [2] = molecular target: T2, Peroxisome proliferator-activated receptor gamma (Homo sapiens) (UniProt P37231); assay: Inhibition of Peroxisome proliferator activated receptor gamma
# T2 sequence (whole entry): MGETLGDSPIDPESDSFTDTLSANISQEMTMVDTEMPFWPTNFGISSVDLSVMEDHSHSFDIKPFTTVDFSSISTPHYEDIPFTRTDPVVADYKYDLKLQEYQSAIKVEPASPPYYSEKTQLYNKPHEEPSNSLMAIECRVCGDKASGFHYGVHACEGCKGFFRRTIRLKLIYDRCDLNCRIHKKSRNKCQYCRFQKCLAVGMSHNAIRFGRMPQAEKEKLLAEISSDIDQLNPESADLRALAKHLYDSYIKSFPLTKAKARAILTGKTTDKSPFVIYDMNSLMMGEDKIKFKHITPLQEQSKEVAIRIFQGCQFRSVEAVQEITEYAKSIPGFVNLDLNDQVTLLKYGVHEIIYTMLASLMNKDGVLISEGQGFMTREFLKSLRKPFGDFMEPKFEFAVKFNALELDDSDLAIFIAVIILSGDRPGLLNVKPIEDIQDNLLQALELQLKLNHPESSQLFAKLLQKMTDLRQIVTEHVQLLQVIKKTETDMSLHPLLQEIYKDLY
# Method in brief: (§1)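 Competitive radioligand binding to PPARγ with [3H]BRL 49653 as the radioligand. […] It is converted to an apparent Ki by Ki = IC50/(1 + [L]/Kd), and results are given as pKi.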
# [3] = molecular target: T3, Peroxisome proliferator-activated receptor alpha (Homo sapiens, UniProt Q07869); assay: In vitro transactivation of Peroxisome proliferator activated receptor alpha.; format: functional
# T3 sequence (Q07869 whole entry): T1 sequence (whole entry)
# [4] = molecular target: T3, Peroxisome proliferator-activated receptor alpha; assay: Tested in vitro for inhibiting the 50% binding of Peroxisome proliferator activated receptor alpha
# [5] = The solubility determined by equilibrating an excess of solid material in 500 microL of simulated gastric fluid; format: ADME; settings: read-out: S
# Method in brief: (§2)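 Samples are filtered (0.22 µm) and diluted in water/acetonitrile 60:40. The dissolved concentration is measured by reversed-phase HPLC on a phenyl column with 0.05% TFA water/acetonitrile (60:40), 1 mL/min, and UV detection at each compound's maximum. Results are in mg/mL.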
# [6] = The solubility determined by equilibrating an excess of solid material in 500 microL of pH 7.4 phosphate buffer; format: ADME; settings: read-out: S; method in brief: as §2
# [7] = molecular target: T2, Peroxisome proliferator-activated receptor gamma (Homo sapiens); assay: Compound was tested in vitro for inhibiting the 50% binding of Peroxisome proliferator activated receptor gamma; IA = Inactive; method in brief: as §1
# [8] = molecular target: T4, Peroxisome proliferator-activated receptor gamma (Homo sapiens, UniProt P37231); assay: Inhibition by 50% of in vitro binding to Peroxisome proliferator activated receptor gamma
# T4 sequence (P37231 whole entry): T2 sequence (whole entry)
SMILES,Log Ki [2],EC50 [3] [µM],Ki [4] [µM],other results
O=C(c1ccccc1)c1ccccc1N[C@@H](Cc1ccc(OCCc2ccc(Cl)cc2)cc1)C(=O)O,–,–,–,Log Ki [1]: inactive
COc1cc(OC)c(OC)cc1COc1ccc(C[C@H](Nc2ccccc2C(=O)c2ccccc2)C(=O)O)cc1,inactive,–,–,–
CN(CCOc1ccc(C[C@H](Nc2ccccc2C(=O)c2ccccc2)C(=O)O)cc1)Cc1cccs1,inactive,–,–,–
Cc1oc(N2CCCCC2)nc1CCOc1ccc(C[C@H](Nc2ccccc2C(=O)c2ccccc2)C(=O)O)cc1,–,> 10,> 3.02,–
Cc1sc(N(C)C)nc1CCOc1ccc(C[C@H](Nc2ccccc2C(=O)c2ccccc2)C(=O)O)cc1,–,> 10,> 3.02,–
Cc1cc(CCOc2ccc(C[C@H](Nc3ccccc3C(=O)c3ccccc3)C(=O)O)cc2)nn1-c1ccccc1,–,> 10,0.407,–
Cn1cc(-c2ccccc2)nc1CCOc1ccc(C[C@H](Nc2ccccc2C(=O)c2ccccc2)C(=O)O)cc1,–,> 10,0.138,solubility thermodynamic [5]: < 1 µg/mL; solubility thermodynamic [6]: 4 µg/mL
Cc1ccc(C)c(COc2ccc(C[C@H](Nc3ccccc3C(=O)c3ccccc3)C(=O)O)cc2)c1,–,–,–,Log Ki [7]: inactive
Cc1ccc(-c2nc(CCOc3ccc(C[C@H](Nc4ccccc4C(=O)c4ccccc4)C(=O)O)cc3)c(C)o2)s1,–,0.575,0.0457,–
Cc1sc(N2CCOCC2)nc1CCOc1ccc(C[C@H](Nc2ccccc2C(=O)c2ccccc2)C(=O)O)cc1,–,> 10,1.91,solubility thermodynamic [5]: 4 µg/mL; solubility thermodynamic [6]: 180 µg/mL
COc1cc(COc2ccc(C[C@H](Nc3ccccc3C(=O)c3ccccc3)C(=O)O)cc2)cc(Br)c1OC,inactive,–,–,–
CCOc1ccc(COc2ccc(C[C@H](Nc3ccccc3C(=O)c3ccccc3)C(=O)O)cc2)cc1,–,–,–,Log Ki [7]: inactive
O=C(c1ccccc1)c1ccccc1N[C@@H](Cc1ccc(OCCOc2ccc(Br)cc2)cc1)C(=O)O,–,–,–,Log Ki [1]: inactive
COc1ccc(COc2ccc(C[C@H](Nc3ccccc3C(=O)c3ccccc3)C(=O)O)cc2)cc1OC,inactive,–,–,–
Cc1sc(N2CCNCC2)nc1CCOc1ccc(C[C@H](Nc2ccccc2C(=O)c2ccccc2)C(=O)O)cc1,–,> 10,> 3.02,solubility thermodynamic [5]: > 10000 µg/mL; solubility thermodynamic [6]: 25 µg/mL
Cc1sc(N2CCN(C(=O)OC(C)(C)C)CC2)nc1CCOc1ccc(C[C@H](Nc2ccccc2C(=O)c2ccccc2)C(=O)O)cc1,–,> 10,> 3.02,–
COc1ccccc1C(=O)N1CCC[C@H]1COc1ccc(C[C@H](Nc2ccccc2C(=O)c2ccccc2)C(=O)O)cc1,–,–,–,Ki [8]: 0.955 µM
Cc1ccc2cc(COc3ccc(C[C@H](Nc4ccccc4C(=O)c4ccccc4)C(=O)O)cc3)ccc2n1,inactive,–,–,–
COc1ccc(-c2nc(CCOc3ccc(C[C@H](Nc4ccccc4C(=O)c4ccccc4)C(=O)O)cc3)c(C)o2)cc1,–,0.389,0.107,–
COc1ccc(COc2ccc(C[C@H](Nc3ccccc3C(=O)c3ccccc3)C(=O)O)cc2)nc1OC,inactive,–,–,–
O=C(c1ccccc1)c1ccccc1N[C@@H](Cc1ccc(OCc2cnc3ccccc3c2)cc1)C(=O)O,inactive,–,–,–
COc1ccc(COc2ccc(C[C@H](Nc3ccccc3C(=O)c3ccccc3)C(=O)O)cc2)cc1Br,inactive,–,–,–
O=C(c1ccccc1)c1ccccc1N[C@@H](Cc1ccc(OC2CCN2C(c2ccccc2)c2ccccc2)cc1)C(=O)O (stereo partly specified),–,–,–,Ki [8]: 1.62 µM
COCn1c(-c2ccccc2)nc(C)c1CCOc1ccc(C[C@H](Nc2ccccc2C(=O)c2ccccc2)C(=O)O)cc1,–,> 10,> 3.02,–
CN(C)C(=O)c1cccc(COc2ccc(C[C@H](Nc3ccccc3C(=O)c3ccccc3)C(=O)O)cc2)n1,–,–,–,Log Ki [7]: inactive
